Experimental findings from ChEMBL document CHEMBL4020727, “Synthesis and biological evaluation of largazole zinc-binding group analogs” (Bioorg Med Chem, 2017) are described below.

In general, IC50 refers to the midpoint of a concentration-inhibition curve.

The structures appear in SMILES notation.

Assay [1] has as its target T1, Histone deacetylase 8 (Homo sapiens, UniProt Q9BY41).
T1 sequence (Q9BY41 whole entry): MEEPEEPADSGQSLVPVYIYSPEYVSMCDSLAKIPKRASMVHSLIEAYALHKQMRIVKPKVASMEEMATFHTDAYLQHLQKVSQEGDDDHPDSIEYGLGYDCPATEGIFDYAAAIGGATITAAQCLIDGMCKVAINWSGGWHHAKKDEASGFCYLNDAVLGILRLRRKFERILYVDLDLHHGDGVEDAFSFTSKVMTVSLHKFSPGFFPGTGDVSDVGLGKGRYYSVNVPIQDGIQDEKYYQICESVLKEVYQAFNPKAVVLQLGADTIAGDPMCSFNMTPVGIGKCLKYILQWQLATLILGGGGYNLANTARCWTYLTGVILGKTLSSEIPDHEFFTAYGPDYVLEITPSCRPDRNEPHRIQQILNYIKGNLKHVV
The assay can be described thus: Inhibition of full length C-terminal His-tagged human HDAC8 expressed in baculovirus infected Sf9 insect cells using BPS HDAC class 2a substrate after 30 mins by fluorescence assay. The gist of the method:
(§1)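 Run by a contract lab. Compound incubated with HDAC enzyme, HDAC substrate, BSA and HDAC buffer, in duplicate, at 37 °C for 30 min. Quenched with HDAC developer, then 15 min at room temperature. Percent activity = (F−Fb)/(Ft−Fb), using blank and solvent-control wells. IC50 from curve fitting.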

The target of assay [2] is Histone deacetylase 1 (Homo sapiens, UniProt Q13547). The assay can be described thus: Inhibition of recombinant full length C-terminal His/FLAG-tagged human HDAC1 expressed in baculovirus infected Sf9 insect cells using BPS HDAC substrate 3 after 30 mins by fluorescence assay. The gist of the method: as §1
Assay [3] concerns the target T2, Protein deacetylase HDAC6 (Homo sapiens, UniProt Q9UBN7).
T2 sequence (Q9UBN7 whole entry): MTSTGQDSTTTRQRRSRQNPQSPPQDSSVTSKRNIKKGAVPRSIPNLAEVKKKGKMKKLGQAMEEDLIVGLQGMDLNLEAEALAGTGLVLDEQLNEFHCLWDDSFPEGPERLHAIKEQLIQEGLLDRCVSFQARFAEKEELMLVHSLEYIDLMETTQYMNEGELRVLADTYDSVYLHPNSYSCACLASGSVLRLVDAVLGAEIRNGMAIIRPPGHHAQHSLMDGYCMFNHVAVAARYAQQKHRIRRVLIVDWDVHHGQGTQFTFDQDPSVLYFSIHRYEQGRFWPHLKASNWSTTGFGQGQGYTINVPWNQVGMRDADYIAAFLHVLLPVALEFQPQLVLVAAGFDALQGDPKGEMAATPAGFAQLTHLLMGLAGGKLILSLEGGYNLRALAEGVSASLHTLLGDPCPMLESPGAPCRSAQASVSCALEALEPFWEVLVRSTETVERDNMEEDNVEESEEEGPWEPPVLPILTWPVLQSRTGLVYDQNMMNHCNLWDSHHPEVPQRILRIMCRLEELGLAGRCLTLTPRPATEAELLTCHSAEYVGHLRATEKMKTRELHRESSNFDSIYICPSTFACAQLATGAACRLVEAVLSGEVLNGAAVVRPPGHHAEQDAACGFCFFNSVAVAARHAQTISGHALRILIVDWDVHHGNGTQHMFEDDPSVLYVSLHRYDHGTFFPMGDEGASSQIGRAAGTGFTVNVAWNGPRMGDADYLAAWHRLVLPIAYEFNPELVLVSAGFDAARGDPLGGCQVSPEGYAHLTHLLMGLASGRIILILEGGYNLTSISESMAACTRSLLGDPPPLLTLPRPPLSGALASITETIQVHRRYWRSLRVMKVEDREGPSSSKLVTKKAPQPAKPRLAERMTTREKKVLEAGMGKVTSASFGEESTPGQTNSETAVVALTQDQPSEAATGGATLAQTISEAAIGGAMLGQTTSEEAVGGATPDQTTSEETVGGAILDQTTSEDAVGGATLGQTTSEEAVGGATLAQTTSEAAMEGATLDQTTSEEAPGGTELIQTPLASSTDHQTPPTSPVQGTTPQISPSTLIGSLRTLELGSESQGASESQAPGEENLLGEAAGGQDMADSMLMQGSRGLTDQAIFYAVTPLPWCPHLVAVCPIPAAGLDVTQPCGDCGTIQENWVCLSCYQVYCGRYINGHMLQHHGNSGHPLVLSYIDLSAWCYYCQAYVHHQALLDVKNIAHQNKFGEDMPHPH
Kind of assay: Inhibition of full length N-terminal GST-tagged human HDAC6 expressed in baculovirus infected Sf9 insect cells using HDAC substrate 3 after 30 mins by fluorescence assay. In short, it runs like this: as §1

The subject of assay [4] is HCT-116. The assay can be described thus: Cytotoxicity against human HCT116 cells assessed as reduction in cell viability after 48 hrs by MTT assay. Type of assay: functional, cell-based. The following applies: HCT-116, 48 h. In short, it runs like this: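 Cells grown in DMEM with 10% FBS, 37 °C, 5% CO2; 1 × 10^4 cells per well plated and left 24 h, then exposed to a range of compound concentrations or vehicle (1% EtOH) for 48 h. Viability read by MTT.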

Sequence of Histone deacetylase 1 (Q13547 whole entry): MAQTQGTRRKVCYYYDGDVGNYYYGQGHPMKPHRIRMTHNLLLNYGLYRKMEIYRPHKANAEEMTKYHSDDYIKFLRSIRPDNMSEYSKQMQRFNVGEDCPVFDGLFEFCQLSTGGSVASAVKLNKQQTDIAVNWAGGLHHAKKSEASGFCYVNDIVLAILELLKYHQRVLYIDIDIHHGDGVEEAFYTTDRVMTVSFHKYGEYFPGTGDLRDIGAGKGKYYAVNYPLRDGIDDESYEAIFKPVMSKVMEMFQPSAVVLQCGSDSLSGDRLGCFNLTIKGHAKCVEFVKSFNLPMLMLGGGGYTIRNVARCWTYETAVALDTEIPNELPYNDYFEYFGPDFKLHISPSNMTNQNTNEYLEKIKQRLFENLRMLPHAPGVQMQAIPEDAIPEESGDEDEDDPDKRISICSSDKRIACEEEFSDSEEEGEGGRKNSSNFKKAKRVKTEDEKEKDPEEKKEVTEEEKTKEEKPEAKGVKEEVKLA

For `CC(C)[C@@H]1NC(=O)[C@]2(C)CSC(=N2)c2csc(n2)CNC(=O)C[C@@H](/C=C/CCSCCS)OC1=O`, the IC50 was determined as 9.6 µM in assay [1], 0.04 µM in assay [2], 2.8 µM in assay [3] and 1.5 µM in assay [4].

Take `CC(C)[C@@H]1NC(=O)[C@]2(C)CSC(=N2)c2csc(n2)CNC(=O)C[C@@H](/C=C/CCC(=O)NO)OC1=O`: the IC50 in assay [1] was 3.5 µM; in assay [2], 0.026 µM; in assay [3] it was 0.6 µM; in assay [4], 3.3 µM.
